Values joined by “and” are separate entries in the source; they are usually repeats but may differ in a detail not shown here. Equal values may be shown once.
Columns and labels:
[1] = molecular target: Alpha-1A adrenergic receptor (Homo sapiens) (UniProt P35348); assay: Binding affinity to alpha1A receptor (unknown origin) at 10000 nM by radioligand displacement assay relative to control
NCI-H322M = assay: Anticancer activity against human NCI-H322M cells assessed as cell growth inhibition; format: functional, cell-based; settings: dose 1-100 µM, DDE = dose-dependent effect
[2] = molecular target: D(1B) dopamine receptor (Homo sapiens) (UniProt P21918); assay: Binding affinity to D5 receptor (unknown origin) at 10000 nM by radioligand displacement assay relative to control
[3] = molecular target: Muscarinic acetylcholine receptor M1 (Homo sapiens) (UniProt P11229); assay: Binding affinity to M1 receptor (unknown origin) at 10000 nM by radioligand displacement assay relative to control
[4] = molecular target: Beta-1 adrenergic receptor (Homo sapiens) (UniProt P08588); assay: Binding affinity to beta1 receptor (unknown origin) at 10000 nM by radioligand displacement assay relative to control
SF-268 = assay: Anticancer activity against human SF-268 cells assessed as cell growth inhibition; format: functional, cell-based; settings: dose 1-100 µM, DDE = dose-dependent effect
NCI-H23 = assay: Anticancer activity against human NCI-H23 cells assessed as cell growth inhibition; format: functional, cell-based; settings: dose 1-100 µM, DDE = dose-dependent effect
[5] = molecular target: Sodium-dependent dopamine transporter (Homo sapiens, UniProt Q01959); assay: Binding affinity to DAT receptor (unknown origin) by radioligand displacement assay
T47D = assay: Anticancer activity against human T47D cells assessed as cell growth inhibition; format: functional, cell-based; settings: dose 1-100 µM, DDE = dose-dependent effect
BT-549 = assay: Anticancer activity against human BT-549 cells assessed as cell growth inhibition; format: functional, cell-based; settings: dose 1-100 µM, DDE = dose-dependent effect
PC-3M [6] = assay: Cytotoxicity against human PC-3M cells expressing PTB/GFP fusion protein assessed as reduction in ATP level at 20 uM and measured after 24 to 48 hrs by ATPlite luminescence assay; format: toxicity, cell-based; settings: time 24-48 hrs
[7] = molecular target: Alpha-1B adrenergic receptor (Homo sapiens) (UniProt P35368); assay: Binding affinity to alpha1B receptor (unknown origin) at 10000 nM by radioligand displacement assay relative to control
A498 = assay: Anticancer activity against human A498 cells assessed as cell growth inhibition; format: functional, cell-based; settings: dose 1-100 µM, DDE = dose-dependent effect
[8] = AUC (0 to 48 hrs) in female BALB/c mouse at 25 mg/kg, ip at 48 hrs by LC-MS/MS analysis; format: ADME, organism-based; design: time 48 hrs, dose 25 mg/kg, route ip; settings: in vivo
Procedure, shortened: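 Fed female BALB/c mice, about 6–8 weeks old and 25–30 g, received a single IP dose. The vehicle was 5-10% NMP + 20% PEG400 + 70-75% (25% HP-β-CD in water), with the drug at 2.5/0.5 mg/mL. Blood was taken by retro-orbital puncture under isoflurane into K2EDTA tubes, 3 mice per time point, over 48 h. Plasma was prepared at 2000 g, 5 min, 4 °C, and measured by LC/MS/MS.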

OVCAR-5 = assay: Anticancer activity against human OVCAR-5 cells assessed as cell growth inhibition; format: functional, cell-based; settings: dose 1-100 µM, DDE = dose-dependent effect
HL-60(TB) = assay: Anticancer activity against human HL-60(TB) cells assessed as cell growth inhibition; format: functional, cell-based; settings: dose 1-100 µM, DDE = dose-dependent effect
[9] = molecular target: GABA-A receptor; anion channel (Homo sapiens) (UniProt P14867+P47870+P18507+P28472+P48169+Q99928+Q9UN88+P34903+O00591+O14764+Q8N1C3+P18505+P78334+P47869+P31644+Q16445); assay: Binding affinity to GABAA receptor (unknown origin) at 10000 nM by radioligand displacement assay relative to control; format: protein-complex assay
SF-295 = assay: Anticancer activity against human SF-295 cells assessed as cell growth inhibition; format: functional, cell-based; settings: dose 1-100 µM, DDE = dose-dependent effect
[10] = molecular target: Mu-type opioid receptor (Homo sapiens) (UniProt P35372); assay: Binding affinity to MOR receptor (unknown origin) at 10000 nM by radioligand displacement assay relative to control
M14 = assay: Anticancer activity against human M14 cells assessed as cell growth inhibition; format: functional, cell-based; settings: dose 1-100 µM, DDE = dose-dependent effect
[11] = molecular target: Sigma intracellular receptor 2 (Homo sapiens, UniProt Q5BJF2); assay: Binding affinity to sigma2 receptor (unknown origin) by radioligand displacement assay
Hs-578T = assay: Anticancer activity against human Hs-578T cells assessed as cell growth inhibition; format: functional, cell-based; settings: dose 1-100 µM, DDE = dose-dependent effect
[12] = Tmax in female BALB/c mouse at 25 mg/kg, ip and measured upto 48 hrs by LC-MS/MS analysis; format: ADME, organism-based; settings: in vivo
Procedure, shortened: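 Fed female BALB/c mice, about 6–8 weeks old and 25–30 g, received a single IP dose of 5 or 25 mpk in NMP/PEG400/HP-β-CD aqueous vehicle (0.5 mg/mL for the 5 mpk dose). Three mice per time point were sampled up to 48 h by retro-orbital bleed under isoflurane into K2EDTA. Plasma was spun at 2000 g, 4 °C, frozen at -80 °C, and assayed by LC/MS/MS.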

[13] = molecular target: Sodium-dependent serotonin transporter (Homo sapiens) (UniProt P31645); assay: Binding affinity to SERT receptor (unknown origin) at 10000 nM by radioligand displacement assay relative to control
SN12C = assay: Anticancer activity against human SN12C cells assessed as cell growth inhibition; format: functional, cell-based; settings: dose 1-100 µM, DDE = dose-dependent effect
[14] = Kinetic solubility of compound
[15] = Microsomal stability in CD1 mouse liver microsomes assessed as half life measured upto 60 mins in presence of NADPH by LC-MS analysis; settings: CD1, mouse, liver microsomes
[16] = molecular target: 5-hydroxytryptamine receptor 1D (Homo sapiens) (UniProt P28221); assay: Binding affinity to 5-HT1D receptor (unknown origin) at 10000 nM by radioligand displacement assay relative to control
CCRF-CEM = assay: Anticancer activity against human CCRF-CEM cells assessed as cell growth inhibition; format: functional, cell-based; settings: dose 1-100 µM, DDE = dose-dependent effect
[17] = molecular target: D(1A) dopamine receptor (Homo sapiens) (UniProt P21728); assay: Binding affinity to D1 receptor (unknown origin) at 10000 nM by radioligand displacement assay relative to control
[18] = molecular target: Kappa-type opioid receptor (Homo sapiens) (UniProt P41145); assay: Binding affinity to KOR receptor (unknown origin) at 10000 nM by radioligand displacement assay relative to control
PC-3 = assay: Anticancer activity against human PC-3 cells assessed as cell growth inhibition; format: functional, cell-based; settings: dose 1-100 µM, DDE = dose-dependent effect
PC-3M [19] = assay: Anticancer activity in human PC-3M cells expressing PTB/GFP fusion protein assessed as perinucleolar compartment disassembly and measured after 24 hrs by Hoechst 33342 staining based microscopic method; format: functional, cell-based
Procedure, shortened: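 Imaged by high-content microscopy. Nuclei with PNC spots ≥3 and >0 scored positive. PNC prevalence % = PNC-positive nuclei/total nuclei ×100, normalized to DMSO (0% activity) and 0% PNC (−100%). IC50 from concentration-response.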

[20] = molecular target: Alpha-2C adrenergic receptor (Homo sapiens, UniProt P18825); assay: Binding affinity to alpha2C receptor (unknown origin) by radioligand displacement assay
[21] = mouse, in vivo, ip, 50 mg/kg, 0.5 h
[22] = molecular target: 5-hydroxytryptamine receptor 1B (Homo sapiens) (UniProt P28222); assay: Binding affinity to 5-HT1B receptor (unknown origin) at 10000 nM by radioligand displacement assay relative to control
Chain of 5-hydroxytryptamine receptor 1B (Homo sapiens) (P28222 whole entry): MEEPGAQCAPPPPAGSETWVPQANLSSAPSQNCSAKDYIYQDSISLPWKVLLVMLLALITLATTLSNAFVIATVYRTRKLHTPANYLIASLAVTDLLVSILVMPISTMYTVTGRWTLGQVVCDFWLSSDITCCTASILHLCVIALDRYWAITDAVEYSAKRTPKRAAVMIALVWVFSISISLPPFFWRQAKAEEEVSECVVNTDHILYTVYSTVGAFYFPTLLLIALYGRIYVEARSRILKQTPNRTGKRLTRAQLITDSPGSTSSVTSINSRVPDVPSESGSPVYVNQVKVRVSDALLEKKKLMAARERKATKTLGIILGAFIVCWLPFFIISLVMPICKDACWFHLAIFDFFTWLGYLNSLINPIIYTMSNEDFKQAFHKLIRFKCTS

Chain of Sodium-dependent serotonin transporter (Homo sapiens) (P31645 whole entry, looked up): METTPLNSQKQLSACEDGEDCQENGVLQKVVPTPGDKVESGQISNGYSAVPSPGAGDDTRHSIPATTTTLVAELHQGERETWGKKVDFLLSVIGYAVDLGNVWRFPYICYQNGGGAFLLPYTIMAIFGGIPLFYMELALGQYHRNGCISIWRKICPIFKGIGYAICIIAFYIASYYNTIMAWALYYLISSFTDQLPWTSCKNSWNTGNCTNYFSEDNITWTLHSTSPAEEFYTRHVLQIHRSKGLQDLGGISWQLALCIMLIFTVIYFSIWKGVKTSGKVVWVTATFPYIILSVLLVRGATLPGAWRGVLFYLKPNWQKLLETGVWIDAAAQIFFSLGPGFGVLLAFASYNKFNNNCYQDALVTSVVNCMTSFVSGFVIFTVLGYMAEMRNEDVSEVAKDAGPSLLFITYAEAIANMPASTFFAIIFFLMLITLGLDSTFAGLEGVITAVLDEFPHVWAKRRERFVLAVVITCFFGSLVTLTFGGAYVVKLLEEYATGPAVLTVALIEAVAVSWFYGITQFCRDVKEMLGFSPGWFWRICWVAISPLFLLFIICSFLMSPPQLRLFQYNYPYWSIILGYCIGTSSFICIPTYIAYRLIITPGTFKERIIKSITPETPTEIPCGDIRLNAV
Chain of Beta-1 adrenergic receptor (Homo sapiens) (P08588 whole entry, looked up): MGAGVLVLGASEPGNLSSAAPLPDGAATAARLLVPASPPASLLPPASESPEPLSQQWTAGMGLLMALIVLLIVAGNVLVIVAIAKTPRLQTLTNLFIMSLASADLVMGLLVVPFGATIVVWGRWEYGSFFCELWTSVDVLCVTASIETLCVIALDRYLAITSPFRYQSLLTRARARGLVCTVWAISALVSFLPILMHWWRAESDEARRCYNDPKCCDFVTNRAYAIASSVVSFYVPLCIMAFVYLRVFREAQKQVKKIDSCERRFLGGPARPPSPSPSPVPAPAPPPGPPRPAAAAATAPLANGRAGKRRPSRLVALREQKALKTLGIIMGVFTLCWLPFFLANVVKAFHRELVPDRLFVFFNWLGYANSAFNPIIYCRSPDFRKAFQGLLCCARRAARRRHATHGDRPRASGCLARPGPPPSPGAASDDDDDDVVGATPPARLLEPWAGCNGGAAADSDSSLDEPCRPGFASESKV
Chain of D(1A) dopamine receptor (Homo sapiens) (P21728 whole entry): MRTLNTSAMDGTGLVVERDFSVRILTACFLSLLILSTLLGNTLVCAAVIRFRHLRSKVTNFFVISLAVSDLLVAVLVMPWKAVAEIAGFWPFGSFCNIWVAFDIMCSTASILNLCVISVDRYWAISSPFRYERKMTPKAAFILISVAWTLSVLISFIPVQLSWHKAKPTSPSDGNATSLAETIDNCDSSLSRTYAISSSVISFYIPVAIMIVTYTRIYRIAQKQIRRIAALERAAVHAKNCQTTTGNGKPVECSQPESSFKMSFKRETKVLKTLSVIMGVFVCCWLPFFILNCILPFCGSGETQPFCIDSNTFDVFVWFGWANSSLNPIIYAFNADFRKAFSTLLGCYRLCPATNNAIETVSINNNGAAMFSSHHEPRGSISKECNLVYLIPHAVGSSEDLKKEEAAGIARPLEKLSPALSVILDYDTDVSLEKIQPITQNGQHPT
Chain of Sodium-dependent dopamine transporter (Q01959 whole entry): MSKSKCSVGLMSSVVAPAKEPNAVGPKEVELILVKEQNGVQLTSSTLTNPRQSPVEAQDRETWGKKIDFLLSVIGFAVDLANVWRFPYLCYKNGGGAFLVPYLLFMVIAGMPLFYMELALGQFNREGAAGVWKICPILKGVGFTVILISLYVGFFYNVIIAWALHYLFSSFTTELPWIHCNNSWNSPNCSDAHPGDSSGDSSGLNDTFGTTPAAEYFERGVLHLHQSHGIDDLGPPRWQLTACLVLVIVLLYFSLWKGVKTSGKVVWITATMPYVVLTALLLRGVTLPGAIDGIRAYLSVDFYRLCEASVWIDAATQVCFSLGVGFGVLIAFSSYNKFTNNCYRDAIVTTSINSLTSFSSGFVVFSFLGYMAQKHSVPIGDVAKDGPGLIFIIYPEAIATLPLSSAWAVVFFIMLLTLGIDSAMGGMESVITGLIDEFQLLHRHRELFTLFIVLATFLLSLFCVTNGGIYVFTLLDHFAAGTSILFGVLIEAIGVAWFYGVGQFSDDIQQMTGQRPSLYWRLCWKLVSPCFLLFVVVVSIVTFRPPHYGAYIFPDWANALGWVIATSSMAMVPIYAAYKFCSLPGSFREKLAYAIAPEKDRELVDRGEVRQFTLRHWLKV
Chain of Sigma intracellular receptor 2 (Q5BJF2 whole entry): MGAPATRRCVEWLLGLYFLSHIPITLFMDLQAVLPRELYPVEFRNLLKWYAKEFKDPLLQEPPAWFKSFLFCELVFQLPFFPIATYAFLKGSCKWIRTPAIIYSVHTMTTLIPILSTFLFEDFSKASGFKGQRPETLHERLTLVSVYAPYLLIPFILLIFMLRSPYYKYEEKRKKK
Chain of Mu-type opioid receptor (Homo sapiens) (P35372 whole entry): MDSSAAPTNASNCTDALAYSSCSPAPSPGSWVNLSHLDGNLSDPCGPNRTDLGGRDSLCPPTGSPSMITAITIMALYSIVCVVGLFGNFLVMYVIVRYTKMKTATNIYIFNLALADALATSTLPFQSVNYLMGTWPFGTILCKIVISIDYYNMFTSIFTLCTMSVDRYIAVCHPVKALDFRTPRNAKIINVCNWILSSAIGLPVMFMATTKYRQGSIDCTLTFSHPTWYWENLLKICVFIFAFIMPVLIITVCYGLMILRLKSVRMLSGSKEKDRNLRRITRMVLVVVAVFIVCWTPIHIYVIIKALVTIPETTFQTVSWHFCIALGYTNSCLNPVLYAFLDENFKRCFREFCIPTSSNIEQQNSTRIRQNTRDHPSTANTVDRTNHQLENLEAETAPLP
Chain of Alpha-1A adrenergic receptor (Homo sapiens) (P35348 whole entry): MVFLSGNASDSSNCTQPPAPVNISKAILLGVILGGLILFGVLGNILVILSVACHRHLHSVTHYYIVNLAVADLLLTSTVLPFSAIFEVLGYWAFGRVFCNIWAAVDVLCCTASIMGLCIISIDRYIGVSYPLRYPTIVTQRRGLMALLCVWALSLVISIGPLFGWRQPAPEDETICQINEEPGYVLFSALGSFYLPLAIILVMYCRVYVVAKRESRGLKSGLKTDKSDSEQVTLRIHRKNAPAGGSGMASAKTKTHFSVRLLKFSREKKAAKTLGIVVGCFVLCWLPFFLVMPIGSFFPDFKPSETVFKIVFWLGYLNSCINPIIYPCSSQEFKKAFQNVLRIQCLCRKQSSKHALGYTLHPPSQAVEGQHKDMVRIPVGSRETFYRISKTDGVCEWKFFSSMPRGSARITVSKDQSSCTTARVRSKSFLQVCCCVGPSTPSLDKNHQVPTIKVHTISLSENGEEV
Chain of D(1B) dopamine receptor (Homo sapiens) (P21918 whole entry): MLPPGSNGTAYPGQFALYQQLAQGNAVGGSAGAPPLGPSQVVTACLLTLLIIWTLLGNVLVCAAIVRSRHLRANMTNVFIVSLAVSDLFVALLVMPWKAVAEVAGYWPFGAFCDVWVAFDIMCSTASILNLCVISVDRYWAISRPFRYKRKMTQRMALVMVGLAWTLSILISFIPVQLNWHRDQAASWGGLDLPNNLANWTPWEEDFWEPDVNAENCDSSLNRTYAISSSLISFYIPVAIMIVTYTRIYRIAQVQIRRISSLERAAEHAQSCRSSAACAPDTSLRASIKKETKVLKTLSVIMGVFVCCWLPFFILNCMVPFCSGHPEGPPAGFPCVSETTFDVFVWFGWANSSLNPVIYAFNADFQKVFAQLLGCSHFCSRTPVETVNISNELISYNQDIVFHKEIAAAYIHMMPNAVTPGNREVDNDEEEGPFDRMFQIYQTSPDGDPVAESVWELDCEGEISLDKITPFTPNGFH
Chain of Muscarinic acetylcholine receptor M1 (Homo sapiens) (P11229 whole entry): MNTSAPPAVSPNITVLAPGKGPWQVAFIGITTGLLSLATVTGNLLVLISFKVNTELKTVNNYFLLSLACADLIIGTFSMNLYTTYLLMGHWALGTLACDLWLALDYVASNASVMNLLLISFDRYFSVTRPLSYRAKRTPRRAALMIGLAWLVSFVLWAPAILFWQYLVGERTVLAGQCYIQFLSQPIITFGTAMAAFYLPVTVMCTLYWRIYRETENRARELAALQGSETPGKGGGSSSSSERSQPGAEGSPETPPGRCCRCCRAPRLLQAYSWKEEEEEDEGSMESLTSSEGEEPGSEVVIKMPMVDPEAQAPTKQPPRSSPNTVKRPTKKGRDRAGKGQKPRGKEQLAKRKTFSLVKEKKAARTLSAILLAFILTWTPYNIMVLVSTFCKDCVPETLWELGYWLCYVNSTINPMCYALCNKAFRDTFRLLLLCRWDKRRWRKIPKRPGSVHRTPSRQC
Chain of 5-hydroxytryptamine receptor 1D (Homo sapiens) (P28221 whole entry): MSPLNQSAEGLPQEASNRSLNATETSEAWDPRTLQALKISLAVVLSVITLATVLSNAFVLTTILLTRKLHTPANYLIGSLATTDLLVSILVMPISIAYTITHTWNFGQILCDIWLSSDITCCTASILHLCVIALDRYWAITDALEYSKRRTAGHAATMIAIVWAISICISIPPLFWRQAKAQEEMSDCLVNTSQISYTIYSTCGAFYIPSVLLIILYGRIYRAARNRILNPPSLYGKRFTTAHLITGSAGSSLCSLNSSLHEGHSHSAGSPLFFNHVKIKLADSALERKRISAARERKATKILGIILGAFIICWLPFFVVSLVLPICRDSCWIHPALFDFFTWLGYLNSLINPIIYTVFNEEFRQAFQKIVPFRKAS

N=c1c2c(-c3ccccc3)c(-c3ccccc3)n(Cc3ccccc3)c2ncn1[C@H]1CC[C@H](O)CC1 [ML-246]
Activity [1]: < 50% | Activity (NCI-H322M): Dde | Activity [2]: < 50% | Activity [3]: < 50% | Activity [4]: < 50% | Activity (SF-268): Dde | Activity (NCI-H23): Dde | Ki [5]: 3410 nM | Activity (T47D): Dde | Activity (BT-549): Dde | Activity (PC-3M [6]): Toxic | Activity [7]: < 50% | Activity (A498): Dde | AUC [8]: 57.64 µM·h | Activity (OVCAR-5): Dde | Activity (HL-60(TB)): Dde | Activity [9]: < 50% | Activity (SF-295): Dde | Activity [10]: < 50% | Activity (M14): Dde | Ki [11]: 244 nM | Activity (Hs-578T): Dde | Tmax [12]: 0.5 h | Activity [13]: < 50% | Activity (SN12C): Dde | solubility kinetic [14]: > 99 µM and > 47 µg/mL | half-life at 1 h [15]: 2 h | Activity [16]: < 50% | Activity (CCRF-CEM): Dde | Activity [17]: < 50% | Activity [18]: < 50% | Activity (PC-3): Dde | IC50 (PC-3M [19]; read-out: IC50): 200 nM | IC50 (PC-3M [19]; read-out: pIC50 (converted)): 178 nM | Ki [20]: 1210 nM | Cmax [21]: 20.3 µM | Activity [22]: < 50%

Reference: ChEMBL document CHEMBL5154945, “Discovery and Optimization of Pyrrolopyrimidine Derivatives as Selective Disruptors of the Perinucleolar Compartment, a Marker of Tumor Progression toward Metastasis” (J Med Chem, 2022)
